An excerpt weighted towards active compounds, which were near 3.7% of everything screened.
SR-BI HDL uptake = mouse SR-BI HDL lipid transfer inhibition; Q61009; ldlA[mSR-BI] CHO cells, DiI-HDL uptake fluorescence, 3 h; inhibition, % at 12.5 µM; hit rate 0.96% among 320,000;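 active = mean replicate inhibition of at least 70% and a set share of replicates each scoring 70 or more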;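 also: 0% = median of neutral control wells and 100% = median of positive control wells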
Target sequence (Q61009 whole entry, looked up): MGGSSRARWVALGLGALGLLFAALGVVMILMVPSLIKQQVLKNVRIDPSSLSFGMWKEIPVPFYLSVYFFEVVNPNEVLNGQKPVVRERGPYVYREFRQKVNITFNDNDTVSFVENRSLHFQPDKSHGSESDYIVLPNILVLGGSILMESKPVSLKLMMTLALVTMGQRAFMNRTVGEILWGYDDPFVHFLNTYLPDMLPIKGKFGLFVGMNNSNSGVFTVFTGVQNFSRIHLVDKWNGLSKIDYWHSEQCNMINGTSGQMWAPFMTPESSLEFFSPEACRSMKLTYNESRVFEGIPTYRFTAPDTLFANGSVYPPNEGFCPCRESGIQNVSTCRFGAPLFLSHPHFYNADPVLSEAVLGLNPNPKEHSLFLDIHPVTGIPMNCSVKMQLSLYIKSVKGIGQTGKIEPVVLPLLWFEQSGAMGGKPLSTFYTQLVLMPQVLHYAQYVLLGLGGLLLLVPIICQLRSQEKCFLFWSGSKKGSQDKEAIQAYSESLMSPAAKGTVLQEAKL
GASC-1 inh = blocks human GASC-1 demethylase activity; Q9H3R0; GST-JMJD2C(1-420) H3K9me3 demethylation, DELFIA europium; inhibition, % at 2.35 µM; hit rate 0.069% among 330,000;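 active = more than half of a compound's replicate wells show inhibition beyond 50%, single wells judged on their own value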;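 also: signal counts dimethyl H3K9 product captured on neutravidin plate; 0% = median of DMSO wells and 100% = 0.3 times that DMSO median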
SR-BI uptake up = SR-BI HDL lipid transfer activation; CHO ldlA[mSR-BI] cells, DiI-HDL uptake fluorescence, 3 h; 100 = double the neutral-control signal; activation, % at 12.5 µM; hit rate 0.096% among 320,000; AID 504775;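 active = mean replicate activation of at least 60% and every replicate at or above 60%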;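 also: 0% = median plate neutral-control signal and 100% = twice that signal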
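material = CHO ldlA[mSR-BI] cells | medium = Ham's F12 with 0.5% BSA, HEPES 25 mM, pH 7.4 | reagent = fluorescent DiI-HDL, 10 µg/mL final | compound dosing = single-point compound dose | incubation = 3 h, 37 °C | measured by = bottom-read fluorescence, 550/595 nm | measure = HDL uptake via cellular fluorescence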
AHR act = activates the human aryl hydrocarbon receptor | AHR-responsive luciferase reporter cells, luminescence | P35869 | AID 2796 | hit rate 2.5% among 320,000 | activation, % at 5 µM; in the data active = activation above about 47%;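 also: 0% = vehicle wells and 100% = reference agonist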
GAA850 FXN act = frataxin GAA850 promoter activation. HEK293 lucGAA850 FXN promoter luciferase reporter, 24 h; percent of 10 µM SAHA response. activation, % at 6 µM. hit rate 0.56% among 360,000. AID 540364;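 active = activation above the average of all compounds screened plus 3 SD, cutoff fixed separately per campaign, cut at about 7.5% in these data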;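 also: 0% = DMSO wells and 100% = 10 µM SAHA wells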
* hit, by the source's call; i = inactive; · = no result given.

SMILES | SR-BI HDL uptake | GASC-1 inh | SR-BI uptake up | AHR act | GAA850 FXN act
COc1ccc(-c2oc3ccc(-c4ccc(OC)nc4)cc3c2-c2ccc(OC)cc2)cc1 | 45.9 | 1.2 | -45.9 | -0.5 | 2.2
CC1CCc2c(sc(NC(=O)c3cccn3C)c2C(N)=O)C1 (configuration not stated) | 81.3* | -0.4 | -81.3 | 31.2 | 1.2
COn1c(-c2ccccc2)nc2c1CCc1nonc1-2 | -8.2 | -7.9 | 8.2 | -2.4 | 0.8
CCCCCCCn1c(C)nnc1-c1cnn(C)c1N | -3.4 | -2.1 | 3.4 | 69.8* | 0.1
COc1c(C)cc(Br)cc1C(=O)Nc1cccc(NC(=O)c2ccco2)c1 | 37.9 | 4.7 | -37.9 | -3.2 | -4.0
Clc1ccc2oc(-c3cccnc3)nc2c1 | -6.0 | 11.1 | 6.0 | 4.3 | 5.4
Cc1ccc(NC(=O)c2ccc(=O)[nH]c2)cc1S(=O)(=O)N1CCCCCC1 | 79.7* | -6.0 | -79.7 | -0.6 | -0.5
CC(=O)c1cccc(NC(=O)C2(C)Cc3c(-c4ccccc4)ccnc3O2)c1 (configuration not stated) | · | · | · | · | 0.9
CCNC(=S)/N=C(\N)Nc1nc(C)c2cc(C)ccc2n1 | 56.9 | 1.7 | -56.9 | 77.3* | 7.3
CCn1c(O)c(N=NC(=O)CNC(=O)c2ccco2)c2ccccc21 | -6.9 | 10.4 | 6.9 | 12.4 | 0.8
O=C(Nc1cccc(-c2csc(Nc3ccccc3)n2)c1)c1ccccc1 | 76.9* | -2.9 | -76.9 | 71.1* | -1.0
OCCCn1c(CCNc2nc(-c3ccc(F)cc3)cs2)nc2cc(C(F)(F)F)ccc21 | 9.3 | -10.8 | -9.3 | 50.7* | 1.9
COc1c2ccc(OCC/C(C)=C/C(=O)C=C(C)C)cc2nc2occc12 | 49.4 | 1.4 | -49.4 | 75.5* | 0.7
Cc1ccc2nc(-c3ccc(NC(=O)COC(=O)c4ccc(Br)o4)cc3)sc2c1 | 19.0 | · | -19.0 | -9.8 | 1.3
COCCn1c(=NC(=O)/C=C/c2ccccc2)sc2cc(NC(C)=O)ccc21 | 88.4* | 4.7 | -88.4 | 18.0 | 1.1
CCC(O)(CC)C(=O)N/N=C/c1cc(Br)cc(Br)c1O | 53.4 | 2.7 | -53.4 | 2.4 | -3.4
CCOc1ccc(NC(=O)CN(C)C(=O)c2cccnc2Sc2ccc(Cl)cc2)cc1OCC | -81.9 | i | 81.9* | 0.5 | -3.9
Cc1nc(N)sc1C(=O)N/N=C/c1ccccc1[N+](=O)[O-] | · | 9.3 | · | 57.5* | 5.7
COc1ccccc1C(NC(=O)C1CCN(CCOc2ccccc2)CC1)c1ccccn1 (configuration not stated) | · | · | · | · | 0.8
c1ccc(-c2cc(-c3ccccc3)on2)cc1 | 18.7 | 1.3 | -18.7 | 22.2 | 4.3
O=C(NCCCn1ccnc1)c1sc2cccc(F)c2c1Cl | -15.4 | -3.8 | 15.4 | 78.2* | -0.9
O=C(O)CC(NC(=O)Cc1ccccc1)c1cc([N+](=O)[O-])ccc1Cl (configuration not stated) | -19.4 | -24.0 | 19.4 | 0.0 | 2.0
Nc1nccc(-c2ccc(-n3cnc4ccccc43)cc2)n1 | · | 10.9 | · | 47.5* | -4.8
CCCCNc1nc(Nc2ccc(C)c(Cl)c2)c2cnn(C)c2n1 | 9.7 | 0.3 | -9.7 | 78.8* | 0.3
Cc1ccc(S(=O)(=O)Nc2c(O)ccc3ccccc23)cc1 | · | -3.1 | · | 54.1* | -0.8
SMILES | SR-BI HDL uptake | GASC-1 inh | SR-BI uptake up | AHR act | GAA850 FXN act
O=c1c(Cc2ccc(F)cc2)c(O)ccn1Cc1cccc(Cl)c1 | -25.8 | 0.7 | 25.8 | 0.4 | -1.7
CC(=O)c1ccc(OCCCC(=O)Nc2nnc(C3CC3)s2)cc1 | 2.7 | -4.3 | -2.7 | 0.9 | -0.1
Cn1c(CCCOc2ccc(Cl)cc2Cl)nnc1SCC(=O)Nc1cccc(F)c1 | -25.6 | -6.9 | 25.6 | 1.1 | 0.7
CCNc1ccc(C(=O)OCC)cc1NC(=O)c1cccc(S(=O)(=O)N(C)c2ccccc2)c1 | 56.7 | 0.6 | -56.7 | 3.5 | 0.5
Cn1ncc2c(Nc3ccc(Cl)c(Cl)c3)ncnc21 | 41.5 | 15.7 | · | 5.0 | 5.4
CCn1c2ccccc2c2cc(NC(=O)CSc3nnc(-c4cccc(F)c4)o3)ccc21 | · | 15.4 | · | 59.0* | -2.1
CCCCCOC(=O)Nc1nnc(CCCCC)s1 | -19.8 | 0.4 | 19.7 | 2.5 | 1.7
COc1ccc(C(=O)Nc2ccc(Nc3ccccc3)cc2)cc1OC | 79.1* | -2.3 | -79.1 | -0.7 | 1.2
CCc1cc2c(SCC(=O)N3CCCC3=O)ncnc2s1 | -9.8 | -2.3 | 9.8 | 1.3 | 1.7
Cc1cc(C(=O)N/N=C/c2cc(Br)cc(Br)c2OC(=O)c2cccc(F)c2)n[nH]1 | 121.5* | -11.7 | -121.5 | 29.7 | 0.4
Cc1noc(C)c1COC(=O)c1cccc(N(C)C)c1 | 1.5 | -30.2 | -1.5 | 0.4 | -0.7
CCCCc1cc(=O)oc2c(C)c(OCC(=O)N3CCCC3)ccc12 | 75.8* | 0.6 | -75.8 | 30.0 | -0.6
CC(=O)N1CCN(S(=O)(=O)c2ccc(C)cc2)C1C (configuration not stated) | -6.9 | 24.8 | 6.9 | -0.4 | -0.2
CCOc1cc(NC(=S)NCCOC)c(OCC)cc1NC(=O)c1cccs1 | · | 68.8* | · | 8.1 | ·
Cc1ccc(C(=O)Nc2ccc(C(=O)N/N=C/c3c[nH]c4ccccc34)cc2)cc1 | 93.9* | 5.3 | -93.9 | 20.5 | -0.6
CCN=C1S/C(=C\c2cc(Cl)c(OC)c(OC)c2)C(=O)N1CC | 77.1* | 5.2 | -77.1 | 1.8 | 3.2
O=C(Nc1ccc(N2CCCC2)cc1)c1cccc(Cl)c1 | 86.1* | -33.0 | -86.1 | -1.8 | 2.0
COc1ccccc1CNc1ncc(-c2ccc(F)cc2)n1C | -5.9 | 16.2 | 5.9 | 72.7* | -1.9
CC(NC(=O)C(C)N1C(=O)C2C3CC(C(Br)C3Br)C2C1=O)c1ccccc1 (configuration not stated) | -24.3 | 0.5 | 24.3 | -2.2 | 1.3
COc1ccc(-c2oc3ccc(-c4ccc5c(c4)OCO5)cc3c2C#CC2(O)CCCCC2)cc1 | 84.0* | 11.0 | -84.0 | 6.6 | 0.0
COc1ccc(C(=O)Nc2cc(OCc3ccccc3)c(Cl)cc2Cl)cc1 | 60.9 | 1.5 | -60.9 | 28.5 | -1.0
Cc1nc(NCc2ccco2)c2c(C)c(C)sc2n1 | -35.1 | i | 35.1 | -9.6 | -7.1
CCOc1ccccc1NC(=O)c1ccccc1-c1nc(-c2ccccc2OC)no1 | -8.8 | 0.2 | 8.8 | 63.6* | -5.5
Cc1ccc(SCCN2CCN(CC(C)C)CCC2=O)cc1 | -8.4 | 25.2 | 8.4 | · | 2.4
CN(C)c1cc(-c2ccc([N+](=O)[O-])cc2)oc(=O)c1Cl | 16.3 | 23.6 | -16.3 | -3.4 | 1.8
O=C1N(CCCCN2C(=O)C3(OCCO3)c3ccccc32)c2ccccc2C12OCCO2 | -28.0 | 39.1 | 28.0 | 59.9* | -2.3
CSc1nc(N2CCN(C)CC2)c2c(c1C#N)CC(C)(C)OC2 | -0.4 | 31.2 | 0.4 | 4.2 | 2.6
